Here are results for 29 molecules from ChEMBL document CHEMBL1828507, “Novel diarylpyridinones, diarylpyridazinones and diarylphthalazinones as potential HIV-1 nonnucleoside reverse transcriptase inhibitors (NNRTIs)” (Bioorg Med Chem, 2011).

In series [1] the test system is Human immunodeficiency virus 1. As to the kind of experiment: Antiviral activity against wild type HIV1 BaL in human TZM-b1 cells after 48 hrs by luciferase assay. The format is functional, organism-based. To be noted: Human immunodeficiency virus 1, BaL, TZM-b1, 48 h. An outline of the steps:
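Infected with 200 TCID₅₀ HIV-1 BaL, then 48 h culture and luciferase readout. Inhibition relative to untreated controls; EC50 by nonlinear regression. Triplicate wells, at least two independent experiments.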

Series [2] has as its system Human immunodeficiency virus 1. As to the kind of experiment: Antiviral activity against HIV1 VI829 expressing reverse transcriptase Y181C mutant infected in human TZM-bl cells after 48 hrs by luciferase assay. It is filed as functional, organism-based. The note with it: Human immunodeficiency virus 1, VI829, TZM-bl.
Series [3] has as its system Human immunodeficiency virus 1. As to the kind of experiment: Antiviral activity against HIV1 BaL expressing reverse transcriptase V106A mutant infected in human TZM-bl cells after 48 hrs by luciferase assay. It is filed as functional, organism-based. The note with it: Human immunodeficiency virus 1, BaL.
A short description of series [4]: Selectivity index, ratio of CC50 for human TZM-bl cells to EC50 for wild type HIV1 BaL. The note with it: read-out: Ratio CC50/EC50. The format is toxicity, cell-based. The method, boiled down:
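SI taken as CC50/EC50. CC50 from a 48 h WST-1 viability assay (A450) in TZM-bl cells. EC50 from a 48 h luciferase readout in TZM-bl cells infected with 200 TCID₅₀ HIV-1 BaL after a 30 min compound pre-incubation with DEAE dextran. Both values by nonlinear regression.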

Series [5] has as its system Human immunodeficiency virus 1. As to the kind of experiment: Ratio of EC50 for HIV1 VI829 expressing reverse transcriptase Y181C mutant infected in human TZM-b1 cells to EC50 for wild type HIV1 VI829 in human TZM-b1 cells. The format is functional.
Series [6] deals with Human immunodeficiency virus type 1 reverse transcriptase (Human immunodeficiency virus 1, UniProt Q72547). As to the kind of experiment: Inhibition of wild type HIV1 reverse transcriptase.
Series [7] deals with Human immunodeficiency virus 1. As to the kind of experiment: Ratio of EC50 for HIV1 BaL expressing reverse transcriptase V106A mutant infected in human TZM-bl cells to EC50 for wild type HIV1 BaL in human TZM-bl cells. It is filed as functional.
Series [8] deals with Human immunodeficiency virus 1. As to the kind of experiment: Antiviral activity against wild type HIV1 VI829 infected in human TZM-b1 cells after 48 hrs by luciferase assay. The format is functional, organism-based. The note with it: Human immunodeficiency virus 1, VI829, TZM-b1, 48 h.
Series [9] in a line: Cytotoxicity against human TZM-b1 cells infected with wild type HIV1 BaL after 48 hrs using formazan dye by WST1 assay. To be noted: TZM-bl cells infected with wild type HIV1 BaL. It is filed as cell-based. An outline of the steps:
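WST-1 reagent added, and absorbance at 450 nm read after 90 min. Viability relative to untreated controls; CC50 by nonlinear regression. Three replicate wells, at least two independent experiments.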

Series [10] concerns Human immunodeficiency virus 1. As to the kind of experiment: Ratio of TMC120 EC50 to compound EC50 for wild type HIV1 BaL infected in human TZM-b1 cells. The format is functional.

`Cc1cc(C)c(Nc2ccc(=O)n(Nc3cccc(C#N)c3)c2)c(C)c1` yielded a concentration giving a half-maximal response (EC50) in [1] of more than 10 µM.

For `N#Cc1ccc(Nc2ccc(=O)n(Nc3ccc(C#N)cc3)c2)cc1`, the EC50 in series [1] is more than 10 µM.

For `Cc1cc(C)c(Nc2ccnc(Nc3ccc(C#N)cc3)n2)c(C)c1` [DAPIVIRINE], the EC50 in [2] was found to be 0.0108 µM; in [1] it was 0.002 µM; in series [3], 0.0025 µM; in series [8], 0.002 µM. Besides, the selectivity ratio in series [4] was 1440. The “Ratio EC50” value in series [5] is recorded as 5.4; in [7], 1.3. In series [6], it took 2.5 µM to reach half-maximal inhibition (IC50). The molecule also showed a CC50 at 48 h in series [9] of 2.88 µM.

The molecule `Cc1cccc(C)c1Oc1ccc(=O)n(Nc2ccccc2)n1` showed an EC50 in series [1] of more than 10 µM.

The molecule `Cc1cc(C)c(Nc2ccc(=O)n(Nc3ccc(C#N)cc3)n2)c(C)c1` had an EC50 in series [1] of 1.37 µM. The selectivity ratio in series [4] was more than 69. In series [6], this molecule came in with a 50% inhibitory concentration (IC50) of 547 µM. The “Ratio EC50” value in series [10] was determined as 700. The molecule further came in with a CC50 at 48 h in [9] of more than 100 µM.

`Cc1cc(C#N)cc(C)c1Oc1ccc(=O)n(Nc2ccc(C#N)cc2)n1` returned an EC50 in series [1] of 1.75 µM. In series [4], the selectivity ratio was determined as 14. Besides, in [9], the half-maximal cytotoxic concentration (CC50) at 48 h was found to be 24.7 µM.

In turn, `Cc1cc(C)c(Nc2ccc(=O)n(Nc3ccccc3)c2)c(C)c1` displayed a half-maximal effective concentration (EC50) in [1] of more than 10 µM.

As to `Cc1cc(C)c(Nc2ccc(=O)n(Nc3ccc(C(F)(F)F)cc3)n2)c(C)c1`, in [1], the concentration giving a half-maximal response (EC50) is more than 10 µM.

As for `Cc1cccc(C)c1Oc1ccc(=O)n(Nc2cccc(C#N)c2)n1`, the concentration for a half-maximal effect (EC50) in series [1] was more than 10 µM.

For the molecule `Cc1cc(C)c(Oc2ccc(=O)n(Nc3ccc(F)cc3)n2)c(C)c1`, in [1], the response was half-maximal at 9.64 µM (EC50). For the same molecule, the selectivity ratio in series [4] turned out to be 2.4. In [9], this molecule returned a CC50 at 48 h of 23.5 µM.

On to `Cc1cc(C)c(Oc2ccc(=O)n(Nc3ccc(C#N)cc3)n2)c(C)c1`, for which the concentration for a half-maximal effect (EC50) in [2] was more than 10 µM; in [1] it was 0.69 µM; in series [3] it was 1.12 µM; in [8], 0.16 µM. In addition, the selectivity ratio in series [4] is 29. In addition, the figures for the “Ratio EC50” value in series [5] and in series [7] were more than 64 and 2, respectively. In addition, 100 µM corresponded to half-maximal inhibition in [6] (IC50). For the same molecule, in series [9], it took 19.9 µM to reach half-maximal cytotoxicity (CC50 at 48 h).

In series [1], `Cc1cc(Cl)cc(C)c1Oc1ccc(=O)n(Nc2cccc(C#N)c2)n1` registered a half-maximal effective concentration (EC50) of more than 5 µM.

`Cc1cc(Cl)cc(C)c1Oc1nn(Nc2ccc(C#N)cc2)c(=O)c2ccccc12`: the 50% effective concentration (EC50) in [1] is 3.6 µM. In addition, the selectivity ratio in series [4] amounted to 14.2. Besides, the 50% cytotoxic concentration (CC50) at 48 h in series [9] is 51.2 µM.

Consider `O=c1ccc(Nc2ccccc2)cn1Nc1ccccc1`, for which, in [1], the concentration giving a half-maximal response (EC50) is more than 10 µM.

Take `Cc1cc(C)c(Nc2ccc(=O)n(Nc3cccc(C#N)c3)n2)c(C)c1`: in series [1], the 50% effective concentration (EC50) is more than 10 µM. For the same molecule, the selectivity ratio in series [4] was less than 1. The cytotoxic concentration (CC50) at 48 h in [9] was found to be 5.04 µM.

Regarding `Cc1cc(C)c(Nc2ccc(=O)n(Nc3ccc(C(F)(F)F)cc3)c2)c(C)c1`, the half-maximal effective concentration (EC50) in series [1] was more than 10 µM.

For the molecule `Cc1cc(C)c(Oc2ccc(=O)n(Nc3cccc(C#N)c3)n2)c(C)c1`, the concentration giving a half-maximal response (EC50) in series [1] is more than 10 µM.

In series [1], `Cc1cc(Br)cc(C)c1Oc1ccc(=O)n(Nc2ccc(Cl)cc2)n1` returned an EC50 of 3.19 µM. Further, in series [4], the selectivity ratio came to 20. Also, in [9], the CC50 at 48 h was found to be 63.5 µM.

In [1], `Cc1cccc(C)c1Oc1ccc(=O)n(Nc2ccc(C#N)cc2)n1` returned an EC50 of 7.63 µM. Further, the selectivity ratio in [4] is more than 13. In series [9], this molecule showed a CC50 at 48 h of more than 100 µM.

Turning to `Cc1cc(Cl)cc(C)c1Oc1nn(Nc2ccc(Cl)cc2)c(=O)c2ccccc12`, the midpoint of the response in [1], the EC50, lay at 10 µM.

For `Cc1cc(C)c(Oc2ccc(=O)n(Nc3ccc(C(F)(F)F)cc3)n2)c(C)c1`, it took 10 µM to reach a half-maximal effect in series [1] (EC50). Also, the selectivity ratio in series [4] is 2.1. Also, the midpoint of cytotoxicity in series [9], the CC50 at 48 h, lay at 21.2 µM.

The molecule `Cc1cc(C)c(Oc2ccc(=O)n(Nc3ccc(Cl)cc3)n2)c(C)c1` displayed a 50% effective concentration (EC50) in series [1] of 3.95 µM. In addition, in series [4], the selectivity ratio was determined as 5.6. This molecule registered a half-maximal cytotoxic concentration (CC50) at 48 h in series [9] of 22.3 µM.

As to `Cc1cc(Cl)cc(C)c1Oc1ccc(=O)n(Nc2ccc(C#N)cc2)n1`, the EC50 in series [2] was more than 10 µM; in series [1], 0.6 µM; in [3], 4.55 µM; in [8], 0.5 µM. In addition, in series [4], the selectivity ratio came to 23. The “Ratio EC50” value in series [5] is more than 20; in series [7], 8. In series [9], this molecule displayed a 50% cytotoxic concentration (CC50) at 48 h of 14.1 µM.

Take `Cc1cccc(C)c1Oc1ccc(=O)n(Nc2ccc(F)cc2)n1`: in series [1], the EC50 is more than 10 µM.

Molecule `N#Cc1ccc(Nn2cc(Nc3ccccc3)ccc2=O)cc1` gave an EC50 in series [1] of more than 10 µM.

On to `Cc1cc(C)c(Nc2ccc(=O)n(Nc3ccc(C#N)cc3)c2)c(C)c1`, for which the EC50 in series [1] is more than 10 µM. For the same molecule, in [6], the IC50 came out at 760 µM.

Take `Cc1cc(C#N)cc(C)c1Oc1ccc(=O)n(Nc2cccc(C#N)c2)n1`: the half-maximal effective concentration (EC50) in series [1] is more than 10 µM.

Turning to `Cc1cc(Br)cc(C)c1Oc1ccc(=O)n(Nc2ccc(C#N)cc2)n1`, the concentration giving a half-maximal response (EC50) was more than 10 µM in [2], 0.64 µM in series [1], 2.97 µM in series [3] and 0.34 µM in [8]. Further, the selectivity ratio in series [4] is more than 193. The “Ratio EC50” value in series [5] was more than 29; in series [7], 5. Further, in series [9], the CC50 at 48 h was more than 100 µM.

`Cc1cc(C)c(Oc2nn(Nc3ccc(C#N)cc3)c(=O)c3ccccc23)c(C)c1` yielded an EC50 in series [1] of 1.39 µM. In addition, the selectivity ratio in series [4] stood at 43.3. For the same molecule, the IC50 in [6] amounted to 928 µM. In series [9], this molecule returned a half-maximal cytotoxic concentration (CC50) at 48 h of 60.4 µM.
